We go through one compound from ChEMBL document CHEMBL2150950, “Effect of 4-aryl-2-methyl-5-nitro-1,4-dihydropyridine-3-carboxylates on the guinea pig papillary muscle and isolated human vena saphena magna that is used for coronary artery bypass grafting” (2011).

Active and inactive are the calls of the source. The rule behind the calls is not given here.

The nature of test [1]: Ionotropic effect in guinea pig ventricle papillary muscles assessed as lengthening of 90% repolarized cardiac action potential duration time at 10^-7 M by microelectrode technique relative to untreated control (reference value: 209 to 222 APD50 ms) in presence of 3.1 x 10^-6 M inward rectifier current blocker BaCl2. The format is functional, Cavia porcellus.
A short description of test [2]: Ionotropic effect in guinea pig ventricle papillary muscles assessed as lengthening of 10% repolarized cardiac action potential duration time at 10^-4 M by microelectrode technique relative to untreated control (reference value: 37 to 47 APD10 ms). In kind it is functional, Cavia porcellus, Papillary muscle.
A short description of test [3]: Ionotropic effect in guinea pig ventricle papillary muscles assessed as lengthening of 25% repolarized cardiac action potential duration time at 10^-7 M by microelectrode technique relative to untreated control (reference value: 120 to 131 APD25 ms) in presence of 3.1 x 10^-6 M inward rectifier current blocker BaCl2. The format is functional, Cavia porcellus.
Test [4] can be described thus: Ionotropic effect in guinea pig ventricle papillary muscles assessed as lengthening of 90% repolarized cardiac action potential duration time at 10^-5 M by microelectrode technique relative to untreated control (reference value: 209 to 222 APD50 ms) in presence of 3.1 x 10^-6 M inward rectifier current blocker BaCl2. In kind it is functional, Cavia porcellus.
Test [5] in a line: Vasodilatory activity in human vena saphena magna assessed as reduction in phenylephrine-induced smooth muscle contraction at 10 uM. The format is functional. The essentials:
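Saphenous vein rings came from 37 CABG patients. They were bathed in Tyrode's solution (mM: NaCl 137, KCl 5.4, CaCl2 1.8, MgCl2 0.9, Tris HCl 10, glucose 5; pH 7.4), equilibrated 45–60 min and washed every 15 min. Rings were precontracted with 10^-4 M phenylephrine, then given cumulative test agent at 10^-7 to 10^-4 M. Isometric relaxation was recorded, as means ± SE.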

Test [6] can be described thus: Ionotropic effect in guinea pig ventricle papillary muscles assessed as lengthening of 10% repolarized cardiac action potential duration time at 10^-4 M by microelectrode technique relative to untreated control (reference value: 52 to 54 APD10 ms) in presence of 2 x 10^-5 M KATP channel blocker glibenclamide. The format is functional, Cavia porcellus.
The nature of test [7]: Ionotropic effect in guinea pig right ventricle papillary muscles assessed as contraction force at 10^-4 M by force transduction assay relative to untreated control (reference value: 100%) in presence of 1 x 10^-6 M IKr channel blocker Sotalol. The format is functional, Cavia porcellus, Heart right ventricle.
Test [8] is described as follows: Ionotropic effect in guinea pig ventricle papillary muscles assessed as lengthening of 50% repolarized cardiac action potential duration time at 10^-7 M by microelectrode technique relative to untreated control (reference value: 180 to 192 APD50 ms) in presence of 2 x 10^-5 M KATP channel blocker glibenclamide. In kind it is functional, Cavia porcellus.
Test [9] can be described thus: Ionotropic effect in guinea pig right ventricle papillary muscles assessed as contraction force at 10^-4 M by force transduction assay relative to untreated control (reference value: 100%) in presence of 3.1 x 10^-6 M inward rectifier current blocker BaCl2. The format is functional, Cavia porcellus, Heart right ventricle.
Test [10] can be described thus: Ionotropic effect in guinea pig ventricle papillary muscles assessed as lengthening of 25% repolarized cardiac action potential duration time at 10^-7 M by microelectrode technique relative to untreated control (reference value: 120 to 131 APD25 ms) in presence of 2 x 10^-5 M KATP channel blocker glibenclamide. In kind it is functional, Cavia porcellus.
Test [11] is described as follows: Ionotropic effect in guinea pig ventricle papillary muscles assessed as lengthening of 25% repolarized cardiac action potential duration time at 10^-4 M by microelectrode technique relative to untreated control (reference value: 120 to 131 APD25 ms) in presence of 3.1 x 10^-6 M inward rectifier current blocker BaCl2. The format is functional, Cavia porcellus.
The nature of test [12]: Ionotropic effect in guinea pig ventricle papillary muscles assessed as lengthening of 25% repolarized cardiac action potential duration time at 10^-5 M by microelectrode technique relative to untreated control (reference value: 120 to 131 APD25 ms) in presence of 3.1 x 10^-6 M inward rectifier current blocker BaCl2. The format is functional, Cavia porcellus.
Test [13] can be described thus: Ionotropic effect in guinea pig ventricle papillary muscles assessed as lengthening of 50% repolarized cardiac action potential duration time at 10^-5 M by microelectrode technique relative to untreated control (reference value: 180 to 192 APD50 ms) in presence of 3.1 x 10^-6 M inward rectifier current blocker BaCl2. In kind it is functional, Cavia porcellus.
The nature of test [14]: Ionotropic effect in guinea pig ventricle papillary muscles assessed as lengthening of 50% repolarized cardiac action potential duration time at 10^-6 M by microelectrode technique relative to untreated control (reference value: 180 to 192 APD50 ms) in presence of 3.1 x 10^-6 M inward rectifier current blocker BaCl2. The format is functional, Cavia porcellus.
Test [15] in a line: Ionotropic effect in guinea pig ventricle papillary muscles assessed as lengthening of 90% repolarized cardiac action potential duration time at 10^-6 M by microelectrode technique relative to untreated control (reference value: 132 to 176 APD50 ms). The format is functional, Cavia porcellus, Papillary muscle.
Test [16] in a line: Ionotropic effect in guinea pig ventricle papillary muscles assessed as lengthening of 90% repolarized cardiac action potential duration time at 10^-4 M by microelectrode technique relative to untreated control (reference value: 209 to 222 APD50 ms) in presence of 1 x 10^-6 M IKr channel blocker Sotalol. In kind it is functional, Cavia porcellus.
Test [17] in a line: Ionotropic effect in guinea pig ventricle papillary muscles assessed as lengthening of 50% repolarized cardiac action potential duration time at 10^-6 M by microelectrode technique relative to untreated control (reference value: 180 to 192 APD50 ms) in presence of 1 x 10^-6 M IKr channel blocker Sotalol. In kind it is functional, Cavia porcellus.
A short description of test [18]: Ionotropic effect in guinea pig ventricle papillary muscles assessed as lengthening of 25% repolarized cardiac action potential duration time at 10^-6 M by microelectrode technique relative to untreated control (reference value: 120 to 131 APD25 ms) in presence of 2 x 10^-5 M KATP channel blocker glibenclamide. The format is functional, Cavia porcellus.
Test [19] can be described thus: Ionotropic effect in guinea pig ventricle papillary muscles assessed as lengthening of 50% repolarized cardiac action potential duration time at 10^-7 M by microelectrode technique relative to untreated control (reference value: 132 to 176 APD50 ms). In kind it is functional, Cavia porcellus, Papillary muscle.
Test [20] can be described thus: Ionotropic effect in guinea pig ventricle papillary muscles assessed as lengthening of 25% repolarized cardiac action potential duration time at 10^-5 M by microelectrode technique relative to untreated control (reference value: 120 to 131 APD25 ms) in presence of 2 x 10^-5 M KATP channel blocker glibenclamide. In kind it is functional, Cavia porcellus.
Test [21] is described as follows: Ionotropic effect in guinea pig ventricle papillary muscles assessed as lengthening of 50% repolarized cardiac action potential duration time at 10^-7 M by microelectrode technique relative to untreated control (reference value: 180 to 192 APD50 ms) in presence of 1 x 10^-6 M IKr channel blocker Sotalol. In kind it is functional, Cavia porcellus.
A short description of test [22]: Ionotropic effect in guinea pig ventricle papillary muscles assessed as lengthening of 10% repolarized cardiac action potential duration time at 10^-5 M by microelectrode technique relative to untreated control (reference value: 52 to 54 APD10 ms) in presence of 3.1 x 10^-6 M inward rectifier current blocker BaCl2. The format is functional, Cavia porcellus.

Take `CCCOCCOC(=O)C1=C(C)NC=C([N+](=O)[O-])C1c1ccccc1OC(F)F` (configuration not stated): the Time in test [1] came to 237 ms; in test [2], 55.5 ms; in [3], 146.5 ms; in [4] it was 260.5 ms; in test [6], 65 ms; in test [8] it was 209 ms. Further, the Time in test [10] was determined as 141 ms; in test [11], 158 ms; in test [12], 155 ms; in test [13], 231 ms; in test [14], 224 ms; in test [15], 229 ms. Moreover, the Time in test [16] is listed as 250.8 ms; in test [17], 192 ms; in test [18], 148 ms; in test [19], 188.5 ms; in test [20], 155 ms; in test [21], 195 ms. Also, the Time in test [22] is 63.4 ms. For the same compound, the result in [5] was Active. Also, the results for the Activity in test [7] and in test [9] were 154.8% and 204.5%, respectively.
